Test results published in ChEMBL document CHEMBL1156186, “Anti-AIDS agents 81. Design, synthesis, and structure-activity relationship study of betulinic acid and moronic acid derivatives as potent HIV maturation inhibitors” (J Med Chem, 2010).
The source made the active and inactive calls. The calls are words filed in the database; no cut-off is given here.

What was measured:
[1] = test system: Human immunodeficiency virus 1; test: Antiviral activity against HIV1 3B infected in human MT2 cells assessed as inhibition of viral replication at 0.8 to 100 ug/mL treated 1 day after infection measured on after 4 days postinfection by p24 antigen ELISA; type: functional, organism-based
How it was run: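 MT-2 cells at 3×10⁵ cells/mL were infected with HIV-1 IIIB (125 TCID₅₀) in the presence of serially diluted sample, and fresh medium was added on day 1 post-infection. Supernatants were harvested on day 4 for p24 antigen ELISA. EC₅₀ is the concentration giving 50% suppression of replication. Values are the average of at least two separate experiments.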

MT2 = test: Cytotoxicity against human MT2 cells by XTT assay; type: cell-based
How it was run: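 Toxicity was read by XTT on mock-infected MT-2 cells (3×10⁵ cells/mL), run as a duplicate set of the infection plates without virus, with medium added on day 1 and the assay ended on day 4. IC₅₀ is the concentration toxic to 50% of cells. Values are the average of at least two experiments.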

[2] = test system: Human immunodeficiency virus 1; test: Antiviral activity against HIV1 NL4-3 infected in human MT4 cells assessed as inhibition of viral replication treated 1 day after infection measured on after 4 days postinfection by p24 antigen ELISA; type: functional, organism-based
How it was run: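 MT-4 cells were infected with HIV-1 NL4-3 variants at an MOI of 0.01 in 96-well format with test sample. Culture supernatants were collected on day 4 post-infection for p24 antigen capture ELISA.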

[3] = Therapeutic index, IC50 for human MT2 cells to EC50 for HIV1 3B; type: cell-based; details: read-out: Ratio IC50/EC50
How it was run: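 TI is calculated as IC₅₀ (XTT, mock-infected MT-2) divided by EC₅₀ (p24 ELISA, HIV-1 IIIB-infected MT-2), both taken on day 4 post-infection from parallel plates. Values are the average of at least two experiments.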

[4] = test system: Human immunodeficiency virus 1; test: Antiviral activity against HIV1 3B infected in human MT2 cells assessed as inhibition of viral replication treated 1 day after infection measured on after 4 days postinfection by p24 antigen ELISA; type: functional, organism-based; details: Human immunodeficiency virus 1, 3B
[5] = test system: Human immunodeficiency virus 1; test: Antiviral activity against HIV1 expressing CA-SP1 A1V mutant infected in human HeLa cells assessed as inhibition of virion-associated p25 to p24 conversion at 1 ug/mL after 2 days by Western blotting; type: functional, organism-based
How it was run: (§1)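 HeLa cells transfected with pNL4-3 bearing the A1V or L231M mutation and cultured with or without test compound. Two days post-transfection, cells labeled 2 h with ³⁵S-Met/Cys. Cell lysates prepared; virions pelleted by ultracentrifugation. Cell and viral lysates immunoprecipitated with HIV-Ig, then Western blotted for p25 and p24.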

[6] = test system: Human immunodeficiency virus 1; test: Antiviral activity against HIV1 expressing […] L231M mutant infected in human HeLa cells assessed as inhibition of cell line-associated p25 to p24 conversion at 1 ug/mL after 2 days by Western blotting; type: functional, organism-based; how it was run: as §1
[7] = test system: Human immunodeficiency virus 1; test: Antiviral activity against wild type HIV1 NL4-3 infected in human HeLa cells assessed as inhibition of virion-associated p25 to p24 conversion at 1 ug/mL after 2 days by Western blotting; type: functional, organism-based
How it was run: (§2)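 HeLa cells were transfected with pNL4-3 proviral DNA and cultured with or without compound. Two days post-transfection, cells were metabolically labelled for 2 h with ³⁵S-Met/Cys. Cell lysates were prepared and virions were pelleted by ultracentrifugation. Both fractions were immunoprecipitated with HIV-Ig, and the p25 and p24 bands were examined by Western blotting.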

[8] = test system: Human immunodeficiency virus 1; test: Antiviral activity against HIV1 expressing CA-SP1 A1V mutant infected in human HeLa cells assessed as inhibition of cell line-associated p25 to p24 conversion at 1 ug/mL after 2 days by Western blotting; type: functional, organism-based; how it was run: as §1
[9] = test system: Human immunodeficiency virus 1; test: Antiviral activity against HIV1 expressing […] L231M mutant infected in human HeLa cells assessed as inhibition of virion-associated p25 to p24 conversion at 1 ug/mL after 2 days by Western blotting; type: functional, organism-based; how it was run: as §1
[10] = test system: Human immunodeficiency virus 1; test: Antiviral activity against wild type HIV1 NL4-3 infected in human HeLa cells assessed as inhibition of cell line-associated p25 to p24 conversion at 1 ug/mL after 2 days by Western blotting; type: functional, organism-based; how it was run: as §2

CC1(C)C=C2[C@H]3CC[C@@H]4[C@@]5(C)CC[C@H](OC(=O)C6CCC6)C(C)(C)[C@@H]5CC[C@@]4(C)[C@]3(C)CC[C@@]2(C(=O)O)CC1
inhibition [1]: inactive | IC50 (MT2): > 10 µM

CC(C)CC(=O)O[C@H]1CC[C@]2(C)[C@H]3CC[C@@H]4C5=CC(C)(C)CC[C@]5(C(=O)O)CC[C@@]4(C)[C@]3(C)CC[C@H]2C1(C)C
inhibition [1]: inactive | IC50 (MT2): > 10 µM

C=C(C)[C@@H]1CC[C@]2(C(=O)O)CC[C@]3(C)[C@H](CC[C@@H]4[C@@]5(C)CC[C@H](OC(=O)C[C@@](C)(CC)C(=O)O)C(C)(C)[C@@H]5CC[C@]43C)[C@@H]12
inhibition [2]: inactive

CCC(C)C(=O)O[C@H]1CC[C@]2(C)[C@H]3CC[C@@H]4C5=CC(C)(C)CC[C@]5(C(=O)O)CC[C@@]4(C)[C@]3(C)CC[C@H]2C1(C)C (some centres not stated)
inhibition [1]: inactive | IC50 (MT2): > 10 µM

C=C(C)[C@@H]1CC[C@]2(C(=O)O)CC[C@]3(C)[C@H](CC[C@@H]4[C@@]5(C)CC[C@H](OC(=O)CC(C)(CC)C(=O)O)C(C)(C)[C@@H]5CC[C@]43C)[C@@H]12 (some centres not stated)
selectivity ratio [3]: 60700 | IC50 (MT2): 36.4 µM | EC50 [4]: 0.0006 µM

C=C(C)[C@@H]1CC[C@]2(C(=O)O)CC[C@]3(C)[C@H](CC[C@@H]4[C@@]5(C)CC[C@H](OC(=O)[C@@H]6CCCC[C@H]6C(=O)O)C(C)(C)[C@@H]5CC[C@]43C)[C@@H]12
selectivity ratio [3]: 2.4 | IC50 (MT2): 40.9 µM | EC50 [4]: 17.3 µM

C=C(C)[C@@H]1CC[C@]2(C(=O)O)CC[C@]3(C)[C@H](CC[C@@H]4[C@@]5(C)CC[C@H](OC(=O)C[C@H](C)C(=O)O)C(C)(C)[C@@H]5CC[C@]43C)[C@@H]12
Activity [5]: Active | Activity [6]: Active | Activity [7]: Active | Activity [8]: Active | selectivity ratio [3]: 3770 | Activity [9]: Active | Activity [10]: Active | EC50 [4]: 0.0087 µM

CC(C)C(=O)O[C@H]1CC[C@]2(C)[C@H]3CC[C@@H]4C5=CC(C)(C)CC[C@]5(C(=O)O)CC[C@@]4(C)[C@]3(C)CC[C@H]2C1(C)C
inhibition [1]: inactive | IC50 (MT2): > 10 µM

C=C(C)[C@@H]1CC[C@]2(C(=O)O)CC[C@]3(C)[C@H](CC[C@@H]4[C@@]5(C)CC[C@H](OC(=O)/C=C(/C)C(=O)O)C(C)(C)[C@@H]5CC[C@]43C)[C@@H]12
selectivity ratio [3]: 236 | IC50 (MT2): 42.5 µM | EC50 [4]: 0.18 µM

C=C(C)[C@@H]1CC[C@]2(C(=O)O)CC[C@]3(C)[C@H](CC[C@@H]4[C@@]5(C)CC[C@H](OC(=O)C6C7C=CC(C7)C6C(=O)O)C(C)(C)[C@@H]5CC[C@]43C)[C@@H]12 (some centres not stated)
inhibition [1]: inactive | IC50 (MT2): 40.3 µM

C=C(C)[C@@H]1CC[C@]2(C(=O)O)CC[C@]3(C)[C@H](CC[C@@H]4[C@@]5(C)CC[C@H](OC(=O)CCC(C)(C)C(=O)O)C(C)(C)[C@@H]5CC[C@]43C)[C@@H]12
selectivity ratio [3]: 870 | IC50 (MT2): 41.8 µM | EC50 [4]: 0.048 µM

C=C(C)[C@@H]1CC[C@]2(C(=O)O)CC[C@]3(C)[C@H](CC[C@@H]4[C@@]5(C)CC[C@H](OC(=O)[C@@H]6CCC[C@H]6C(=O)O)C(C)(C)[C@@H]5CC[C@]43C)[C@@H]12
selectivity ratio [3]: 19 | IC50 (MT2): 41.9 µM | EC50 [4]: 2.2 µM

C=C(C)[C@@H]1CC[C@]2(C(=O)O)CC[C@]3(C)[C@H](CC[C@@H]4[C@@]5(C)CC[C@H](OC(=O)CC(C)(C)C(=O)O)C(C)(C)[C@@H]5CC[C@]43C)[C@@H]12 [BEVIRIMAT]
selectivity ratio [3]: 32900 | IC50 (MT2): 42.8 µM | EC50 [4]: 0.0013 µM

CCC(=O)O[C@H]1CC[C@]2(C)[C@H]3CC[C@@H]4C5=CC(C)(C)CC[C@]5(C(=O)O)CC[C@@]4(C)[C@]3(C)CC[C@H]2C1(C)C
inhibition [1]: inactive | IC50 (MT2): > 10 µM

CC1(C)C=C2[C@H]3CC[C@@H]4[C@@]5(C)CC[C@H](OC(=O)C6CCCC6)C(C)(C)[C@@H]5CC[C@@]4(C)[C@]3(C)CC[C@@]2(C(=O)O)CC1
inhibition [1]: inactive | IC50 (MT2): > 10 µM

C=C(C)[C@@H]1CC[C@]2(C(=O)O)CC[C@]3(C)[C@H](CC[C@@H]4[C@@]5(C)CC[C@H](OC(=O)C6CC=CCC6C(=O)O)C(C)(C)[C@@H]5CC[C@]43C)[C@@H]12 (some centres not stated)
inhibition [1]: inactive | IC50 (MT2): 41.1 µM

C=C(C)[C@@H]1CC[C@]2(C(=O)O)CC[C@]3(C)[C@H](CC[C@@H]4[C@@]5(C)CC[C@H](OC(=O)C[C@@H](C)C(=O)O)C(C)(C)[C@@H]5CC[C@]43C)[C@@H]12
selectivity ratio [3]: 365 | IC50 (MT2): 43.8 µM | EC50 [4]: 0.12 µM

CCCC(=O)O[C@H]1CC[C@]2(C)[C@H]3CC[C@@H]4C5=CC(C)(C)CC[C@]5(C(=O)O)CC[C@@]4(C)[C@]3(C)CC[C@H]2C1(C)C
inhibition [1]: inactive | IC50 (MT2): > 10 µM

CC1(C)C=C2[C@H]3CC[C@@H]4[C@@]5(C)CC[C@H](OC(=O)C(C)(C)C)C(C)(C)[C@@H]5CC[C@@]4(C)[C@]3(C)CC[C@@]2(C(=O)O)CC1
inhibition [1]: inactive | IC50 (MT2): > 10 µM

CCCCC(=O)O[C@H]1CC[C@]2(C)[C@H]3CC[C@@H]4C5=CC(C)(C)CC[C@]5(C(=O)O)CC[C@@]4(C)[C@]3(C)CC[C@H]2C1(C)C
inhibition [1]: inactive | IC50 (MT2): > 10 µM
